Assay results as given in ChEMBL document CHEMBL4270659, “Discovery and anti-inflammatory evaluation of benzothiazepinones (BTZs) as novel non-ATP competitive inhibitors of glycogen synthase kinase-3β (GSK-3β)” (Bioorg Med Chem, 2018).
Values belong to the molecule of their own block, whether it stands above or below them. Activity calls are given as the source filed them. No cut-off for these calls is given here.

What was measured:
[1] = biological target: T1, Glycogen synthase kinase-3 beta (Homo sapiens, UniProt P49841); assay: Inhibition of human recombinant N-terminal His6-tagged human GSK-3beta expressed in Baculovirus infected SF9 cells using prephosphorylated-GS2 polypeptide as substrate after 30 mins by kinase-Glo reagent based luminescence assay
Method in brief: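 GSK-3β was incubated with ATP and GS-2 substrate with or without compound. ATP remaining after the kinase reaction was quantified by Kinase-Glo luminescence. IC50 is the mean of triplicate experiments.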
Target sequence in this assay (P49841 whole entry): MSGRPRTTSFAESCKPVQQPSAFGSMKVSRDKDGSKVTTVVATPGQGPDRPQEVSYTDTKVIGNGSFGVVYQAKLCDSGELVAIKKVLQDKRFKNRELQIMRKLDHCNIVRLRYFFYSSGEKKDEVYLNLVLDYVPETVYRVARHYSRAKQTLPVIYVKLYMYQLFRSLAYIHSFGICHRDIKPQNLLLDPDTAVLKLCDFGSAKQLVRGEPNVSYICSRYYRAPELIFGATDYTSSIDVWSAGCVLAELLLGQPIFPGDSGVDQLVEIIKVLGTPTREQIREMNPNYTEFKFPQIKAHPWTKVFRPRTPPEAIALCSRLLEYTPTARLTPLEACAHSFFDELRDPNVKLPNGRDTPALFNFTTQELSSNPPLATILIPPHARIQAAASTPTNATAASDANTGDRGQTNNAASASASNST

[2] = biological target: Mast/stem cell growth factor receptor Kit (Homo sapiens) (UniProt P10721); assay: Inhibition of human c-KIT at 100 uM
Method in brief: (§1)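 Kinase selectivity panel run at 100 μM inhibitor. Activity is reported as % inhibition, the mean of two independent experiments.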

[3] = biological target: Fibroblast growth factor receptor 1 (Homo sapiens) (UniProt P11362); assay: Inhibition of human FGFR1 at 100 uM; method in brief: as §1
Mus musculus [4] = assay: In vivo inhibition of GSK-3beta in C57BL/6 mouse lung injury model assessed as upregulation of LPS-induced phosphorylation at Ser9 residue in lung at 80 uM, ip administered 12 hrs prior to LPS challenge and measured after 24 hrs by Western blot analysis relative to control; assay type: functional
Method in brief: (§2)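 Mice were pretreated ip with compound (80 μM) or PBS, and LPS (10 mg/kg ip) was given 12 h later. Lungs were collected 24 h post-LPS, and p-GSK-3β and SIRT1 were detected by Western blot. Values are means ± SE of 4 independent experiments.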

Mus musculus [5] = assay: Anti-inflammatory activity in C57BL/6 mouse lung injury model assessed as inhibition of IL-1beta mRNA expression level at 80 uM, ip administered 12 hrs prior to LPS challenge and measured after 24 hrs by qRT-PCR analysis; assay type: functional
[6] = biological target: Proto-oncogene tyrosine-protein kinase receptor Ret (Homo sapiens) (UniProt P07949); assay: Inhibition of human RET at 100 uM
[7] = biological target: Cyclin-dependent kinase 1 (Homo sapiens) (UniProt P06493); assay: Inhibition of human CDK1 at 100 uM; method in brief: as §1
Mus musculus [8] = assay: Anti-inflammatory activity in C57BL/6 mouse lung injury model assessed reduction in lung tissue damage at 80 uM, ip administered 12 hrs prior to LPS challenge and measured after 24 hrs by Hematoxylin and eosin staining-based light microscopic analysis; assay type: functional; design: scale not given: the % may be the effect or the level left
Method in brief: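 C57BL/6 mice received compound (80 μM) or PBS ip, followed 12 h later by LPS (10 mg/kg ip). At 24 h after LPS, lungs were fixed, embedded, sectioned and H&E stained. Hemorrhage, edema, interstitial inflammatory cell infiltration, hyaline membrane and atelectasis were each graded 0–4 to give an injury score. Mean ± SEM, n = 5 mice.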

[9] = biological target: Proto-oncogene tyrosine-protein kinase Src (Homo sapiens) (UniProt P12931); conditions: at 100 µM
[10] = biological target: Protein kinase C alpha type (Homo sapiens) (UniProt P17252); assay: Inhibition of human PKCalpha at 100 uM; method in brief: as §1
[11] = biological target: Vascular endothelial growth factor receptor 1 (Homo sapiens) (UniProt P17948); assay: Inhibition of human Flt1 at 100 uM; method in brief: as §1
Mus musculus [12] = assay: In vivo inhibition of GSK-3beta in C57BL/6 mouse lung injury model assessed as upregulation of SIRT1 expression in lung at 80 uM, ip administered 12 hrs prior to LPS challenge and measured after 24 hrs by Western blot analysis relative to control; assay type: functional; method in brief: as §2
[13] = biological target: Receptor tyrosine-protein kinase erbB-4 (Homo sapiens) (UniProt Q15303); assay: Inhibition of human ErbB4 at 100 uM; method in brief: as §1
[14] = biological target: Platelet-derived growth factor receptor beta (Homo sapiens) (UniProt P09619); assay: Inhibition of human PDGFRbeta at 100 uM; method in brief: as §1
[15] = biological target: Platelet-derived growth factor receptor alpha (Homo sapiens) (UniProt P16234); assay: Inhibition of human PDGFRalpha at 100 uM; method in brief: as §1
Mus musculus [16] = assay: Anti-inflammatory activity in C57BL/6 mouse lung injury model assessed as inhibition of IL-6 mRNA expression level at 80 uM, ip administered 12 hrs prior to LPS challenge and measured after 24 hrs by qRT-PCR analysis; assay type: functional
[17] = biological target: Casein kinase 2 (Homo sapiens) (UniProt P67870+P68400+P19784+Q8NEV1); assay: Inhibition of human CK2 at 100 uM; assay type: protein assay; method in brief: as §1
[18] = biological target: T1, Glycogen synthase kinase-3 beta; assay: Non-ATP competitive inhibition of recombinant N-terminal His6-tagged human GSK-3beta expressed in Baculovirus infected SF9 cells at 15 to 25 uM using prephosphorylated-GS2 polypeptide as substrate after 30 mins by kinase-Glo reagent based luminescence assay
Method in brief: (§3)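 Kinetic analysis used the same Kinase-Glo GSK-3β assay. Inhibitor was tested at fixed concentrations while one substrate (ATP or GS-2) was held constant and the other varied, and the data were plotted as double-reciprocal plots.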
Target sequence in this assay (P49841 whole entry, looked up): as the sequence (P49841 whole entry) above

Homo sapiens = species on record: Homo sapiens; assay: Inhibition of human PKA at 100 uM; method in brief: as §1
[19] = biological target: Tyrosine-protein kinase ABL1 (Homo sapiens) (UniProt P00519); conditions: at 100 µM
[20] = biological target: Vascular endothelial growth factor receptor 2 (Homo sapiens) (UniProt P35968); assay: Inhibition of human KDR at 100 uM; method in brief: as §1
[21] = biological target: T1, Glycogen synthase kinase-3 beta; assay: Non-ATP competitive inhibition of recombinant N-terminal His6-tagged human GSK-3beta expressed in Baculovirus infected SF9 cells at 20 to 30 uM using prephosphorylated-GS2 polypeptide as substrate after 30 mins by kinase-Glo reagent based luminescence assay; method in brief: as §3
Target sequence in this assay (P49841 whole entry, looked up): as the sequence (P49841 whole entry) above

Sequence of Mast/stem cell growth factor receptor Kit (Homo sapiens) (P10721 whole entry): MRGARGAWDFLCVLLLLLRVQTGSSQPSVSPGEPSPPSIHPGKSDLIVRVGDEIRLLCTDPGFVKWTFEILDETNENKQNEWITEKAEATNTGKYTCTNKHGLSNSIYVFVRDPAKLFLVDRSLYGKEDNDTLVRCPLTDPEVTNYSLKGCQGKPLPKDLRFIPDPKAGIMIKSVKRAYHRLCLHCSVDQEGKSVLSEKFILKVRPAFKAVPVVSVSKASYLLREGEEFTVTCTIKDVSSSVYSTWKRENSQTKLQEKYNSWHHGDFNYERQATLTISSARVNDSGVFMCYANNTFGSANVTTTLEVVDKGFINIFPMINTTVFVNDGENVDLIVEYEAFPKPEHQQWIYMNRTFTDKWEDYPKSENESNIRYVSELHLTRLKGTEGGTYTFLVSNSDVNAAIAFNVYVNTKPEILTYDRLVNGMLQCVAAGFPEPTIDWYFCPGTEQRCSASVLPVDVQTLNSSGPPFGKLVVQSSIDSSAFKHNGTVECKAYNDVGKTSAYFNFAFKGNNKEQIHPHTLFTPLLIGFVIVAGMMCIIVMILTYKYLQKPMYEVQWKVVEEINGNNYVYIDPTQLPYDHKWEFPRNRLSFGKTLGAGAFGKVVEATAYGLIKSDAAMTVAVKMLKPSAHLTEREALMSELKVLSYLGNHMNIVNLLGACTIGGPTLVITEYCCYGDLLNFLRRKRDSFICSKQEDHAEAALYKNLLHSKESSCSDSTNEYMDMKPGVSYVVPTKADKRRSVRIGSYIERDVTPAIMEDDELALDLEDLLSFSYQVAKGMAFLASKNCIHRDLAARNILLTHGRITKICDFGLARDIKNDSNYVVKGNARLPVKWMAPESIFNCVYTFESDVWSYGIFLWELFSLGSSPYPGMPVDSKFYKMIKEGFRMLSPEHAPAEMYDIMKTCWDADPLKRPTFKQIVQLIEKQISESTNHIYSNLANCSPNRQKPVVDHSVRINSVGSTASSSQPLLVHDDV
Sequence of Proto-oncogene tyrosine-protein kinase Src (Homo sapiens) (P12931 2-536 limits assumed): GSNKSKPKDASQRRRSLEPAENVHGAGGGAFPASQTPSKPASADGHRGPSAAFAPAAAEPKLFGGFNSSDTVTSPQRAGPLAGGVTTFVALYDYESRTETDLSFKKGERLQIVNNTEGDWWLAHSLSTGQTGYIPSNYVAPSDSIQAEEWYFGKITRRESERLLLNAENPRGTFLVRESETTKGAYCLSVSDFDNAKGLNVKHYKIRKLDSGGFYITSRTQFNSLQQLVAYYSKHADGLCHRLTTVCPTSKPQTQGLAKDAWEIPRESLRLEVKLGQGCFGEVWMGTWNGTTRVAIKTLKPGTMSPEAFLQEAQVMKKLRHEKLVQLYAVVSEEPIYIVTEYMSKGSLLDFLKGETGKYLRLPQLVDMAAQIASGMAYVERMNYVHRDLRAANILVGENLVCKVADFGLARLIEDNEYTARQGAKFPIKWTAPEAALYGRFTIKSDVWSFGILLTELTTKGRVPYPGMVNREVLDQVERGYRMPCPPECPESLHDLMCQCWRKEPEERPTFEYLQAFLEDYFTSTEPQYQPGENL
Sequence of Tyrosine-protein kinase ABL1 (Homo sapiens) (P00519 whole entry): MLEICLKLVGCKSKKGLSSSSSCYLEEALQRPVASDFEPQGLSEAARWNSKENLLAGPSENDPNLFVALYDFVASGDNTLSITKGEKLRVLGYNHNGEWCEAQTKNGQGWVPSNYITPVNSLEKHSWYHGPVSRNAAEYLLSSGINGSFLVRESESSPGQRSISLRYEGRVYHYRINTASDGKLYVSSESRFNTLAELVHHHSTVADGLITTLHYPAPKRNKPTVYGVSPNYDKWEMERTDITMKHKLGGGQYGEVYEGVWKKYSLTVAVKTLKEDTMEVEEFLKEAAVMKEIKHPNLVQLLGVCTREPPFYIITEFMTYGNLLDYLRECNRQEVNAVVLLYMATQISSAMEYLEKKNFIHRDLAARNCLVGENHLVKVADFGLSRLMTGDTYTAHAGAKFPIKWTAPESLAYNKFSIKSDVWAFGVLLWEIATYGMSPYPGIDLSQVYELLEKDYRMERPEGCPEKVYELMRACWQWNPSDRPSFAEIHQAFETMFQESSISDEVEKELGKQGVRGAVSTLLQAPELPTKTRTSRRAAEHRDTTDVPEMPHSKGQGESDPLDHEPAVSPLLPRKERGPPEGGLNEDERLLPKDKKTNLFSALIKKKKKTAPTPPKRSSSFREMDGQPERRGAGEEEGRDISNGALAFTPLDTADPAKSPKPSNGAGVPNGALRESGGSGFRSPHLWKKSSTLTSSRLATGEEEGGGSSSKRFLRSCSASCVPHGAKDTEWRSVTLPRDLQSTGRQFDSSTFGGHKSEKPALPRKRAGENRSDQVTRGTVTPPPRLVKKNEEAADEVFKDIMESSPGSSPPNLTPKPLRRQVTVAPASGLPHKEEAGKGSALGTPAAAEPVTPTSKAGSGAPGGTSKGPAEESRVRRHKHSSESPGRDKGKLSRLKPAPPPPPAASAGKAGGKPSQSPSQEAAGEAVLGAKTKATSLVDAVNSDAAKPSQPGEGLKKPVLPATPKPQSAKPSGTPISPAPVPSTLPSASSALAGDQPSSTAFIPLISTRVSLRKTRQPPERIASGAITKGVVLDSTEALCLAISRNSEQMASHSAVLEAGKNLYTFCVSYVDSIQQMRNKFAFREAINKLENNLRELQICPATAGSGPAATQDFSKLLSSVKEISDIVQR
Sequence of Platelet-derived growth factor receptor beta (Homo sapiens) (P09619 whole entry): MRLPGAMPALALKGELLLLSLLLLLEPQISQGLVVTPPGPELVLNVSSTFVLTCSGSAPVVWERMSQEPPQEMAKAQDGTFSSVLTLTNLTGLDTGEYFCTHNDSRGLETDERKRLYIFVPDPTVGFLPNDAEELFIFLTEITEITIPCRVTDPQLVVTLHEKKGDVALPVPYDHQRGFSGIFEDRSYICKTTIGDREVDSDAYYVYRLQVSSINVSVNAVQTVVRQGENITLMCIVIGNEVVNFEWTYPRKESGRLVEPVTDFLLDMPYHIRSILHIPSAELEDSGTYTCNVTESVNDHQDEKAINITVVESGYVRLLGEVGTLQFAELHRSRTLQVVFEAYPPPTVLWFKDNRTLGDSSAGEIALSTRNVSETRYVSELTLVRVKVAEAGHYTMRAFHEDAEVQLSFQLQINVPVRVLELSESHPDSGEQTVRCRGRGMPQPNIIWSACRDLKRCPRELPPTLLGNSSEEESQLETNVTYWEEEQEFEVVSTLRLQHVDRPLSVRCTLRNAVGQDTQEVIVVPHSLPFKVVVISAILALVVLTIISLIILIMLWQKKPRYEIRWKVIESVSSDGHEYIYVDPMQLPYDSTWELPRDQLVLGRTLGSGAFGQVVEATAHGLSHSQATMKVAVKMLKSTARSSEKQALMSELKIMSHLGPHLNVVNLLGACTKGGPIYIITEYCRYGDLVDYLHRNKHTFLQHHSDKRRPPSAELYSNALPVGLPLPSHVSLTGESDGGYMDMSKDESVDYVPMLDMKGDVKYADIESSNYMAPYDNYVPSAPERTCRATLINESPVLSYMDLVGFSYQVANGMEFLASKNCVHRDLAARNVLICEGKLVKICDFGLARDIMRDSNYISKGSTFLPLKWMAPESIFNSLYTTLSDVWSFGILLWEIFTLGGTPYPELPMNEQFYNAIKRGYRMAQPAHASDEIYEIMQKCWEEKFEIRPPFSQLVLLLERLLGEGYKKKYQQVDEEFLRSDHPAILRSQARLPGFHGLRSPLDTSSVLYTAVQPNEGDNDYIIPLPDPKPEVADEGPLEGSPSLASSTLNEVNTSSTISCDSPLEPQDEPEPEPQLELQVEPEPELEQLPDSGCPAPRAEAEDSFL
Sequence of Cyclin-dependent kinase 1 (Homo sapiens) (P06493 whole entry, looked up): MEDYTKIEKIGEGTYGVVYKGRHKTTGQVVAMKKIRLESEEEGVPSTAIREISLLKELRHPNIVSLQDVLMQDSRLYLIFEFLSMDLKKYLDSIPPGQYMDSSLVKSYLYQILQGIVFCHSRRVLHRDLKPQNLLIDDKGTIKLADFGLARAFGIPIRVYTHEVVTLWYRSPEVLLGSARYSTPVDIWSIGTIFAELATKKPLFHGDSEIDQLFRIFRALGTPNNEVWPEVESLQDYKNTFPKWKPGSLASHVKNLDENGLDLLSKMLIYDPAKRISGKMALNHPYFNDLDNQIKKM

SMILES: CCN(CC)C(=O)c1ccc(C2CC(=O)N(Cc3ccccc3[N+](=O)[O-])c3ccccc3S2)cc1 (stereo unspecified)
- IC50 [1]: 90 µM

SMILES: COC(=O)c1ccccc1C1CC(=O)N(Cc2ccccc2[N+](=O)[O-])c2ccccc2S1 (stereo unspecified)
- IC50 [1]: 80 µM

SMILES: Cc1ccc(C2CC(=O)N(Cc3ccccc3[N+](=O)[O-])c3ccccc3S2)cc1 (stereo unspecified)
- IC50 [1]: 20 µM

SMILES: COC(=O)c1cccc(C2CC(=O)N(Cc3ccccc3[N+](=O)[O-])c3ccccc3S2)c1 (stereo unspecified)
- IC50 [1]: 66 µM

SMILES: CCN(CC)CCNC(=O)c1c(C)[nH]c(/C=C2\C(=O)Nc3ccc(F)cc32)c1C
- inhibition [2]: 49.4%

SMILES: NC(=O)c1ccccc1CN1C(=O)CC(c2ccc(C(=O)NCc3ccccc3)cc2)Sc2ccccc21 (stereo unspecified)
- IC50 [1]: 100 µM

SMILES: O=C(c1ccc(C2CC(=O)N(Cc3ccccc3[N+](=O)[O-])c3ccccc3S2)cc1)N1CCCCC1 (stereo unspecified)
- IC50 [1]: 49 µM

SMILES: CS(=O)(=O)c1cccc(N2C(=O)CC(c3ccc(C(=O)NCc4cccc(Cl)c4)cc3)Sc3ccccc32)c1 (stereo unspecified)
- IC50 [1]: 18 µM

SMILES: N#Cc1ccc(C2CC(=O)N(Cc3ccccc3[N+](=O)[O-])c3ccccc3S2)cc1 (stereo unspecified)
- IC50 [1]: 45 µM

SMILES: CN1CCN(C(=O)c2ccc(C3CC(=O)N(Cc4ccccc4[N+](=O)[O-])c4ccccc4S3)cc2)CC1 (stereo unspecified)
- IC50 [1]: > 100 µM

SMILES: COC(=O)c1ccc(C2CC(=O)N(Cc3ccccc3[N+](=O)[O-])c3ccccc3S2)cc1 (stereo unspecified)
- IC50 [1]: 35 µM

SMILES: O=C(NC1CCCCC1)c1ccc(C2CC(=O)N(Cc3ccccc3[N+](=O)[O-])c3ccccc3S2)cc1 (stereo unspecified)
- IC50 [1]: 32 µM

SMILES: CS(=O)(=O)Nc1ccccc1CN1C(=O)CC(c2ccc(C(=O)NCc3cccc(Cl)c3)cc2)Sc2ccccc21 (stereo unspecified)
- IC50 [1]: 17 µM

SMILES: O=C(NC1CC1)c1ccc(C2CC(=O)N(Cc3ccccc3[N+](=O)[O-])c3ccccc3S2)cc1 (stereo unspecified)
- IC50 [1]: > 100 µM

SMILES: O=C1CC(c2ccc(C(=O)NCc3cccc(Cl)c3)cc2)Sc2ccccc2N1 (stereo unspecified)
- inhibition [3]: 5.4%
- inhibition (INH) (Mus musculus [5]): 28.84%
- inhibition [6]: 18.5%
- inhibition [7]: 22%
- Activity (Mus musculus [8]): 49%
- inhibition [9]: 0%
- inhibition [10]: 2%
- inhibition [11]: 8.9%
- fold change (FC) (Mus musculus [12]): 1.34
- inhibition [14]: 41.2%
- inhibition [20]: 8.7%
- inhibition [21]: Active
- inhibition (INH) (Mus musculus [16]): 24.35%
- inhibition [17]: -6%
- inhibition (Homo sapiens): -7%
- IC50 [1]: 25 µM
- inhibition [19]: 46.6%

SMILES: CC(C)(C)NC(=O)c1ccc(C2CC(=O)N(Cc3ccccc3[N+](=O)[O-])c3ccccc3S2)cc1 (stereo unspecified)
- IC50 [1]: 48 µM

Further lines, with some results ahead:

- IC50 [1]: 25 µM
SMILES: O=C(NCc1ccc(Br)cc1)c1ccc(C2CC(=O)N(Cc3ccccc3[N+](=O)[O-])c3ccccc3S2)cc1 (stereo unspecified)

- IC50 [1]: 18 µM
SMILES: O=C(NCc1ccc(F)cc1)c1ccc(C2CC(=O)N(Cc3ccccc3[N+](=O)[O-])c3ccccc3S2)cc1 (stereo unspecified)

- IC50 [1]: 35 µM
SMILES: O=C(Nc1ccccn1)c1ccc(C2CC(=O)N(Cc3ccccc3[N+](=O)[O-])c3ccccc3S2)cc1 (stereo unspecified)

- inhibition [3]: 13.5%
- inhibition [6]: 68%
- inhibition [7]: 16%
- inhibition [9]: 7.2%
- inhibition [10]: 12%
- inhibition [2]: 28%
- inhibition [11]: 6.8%
- inhibition [13]: 12.2%
- inhibition [14]: 5.5%
- inhibition [15]: 7.2%
- inhibition [17]: 20%
- inhibition [18]: Active
- inhibition (Homo sapiens): 0%
- IC50 [1]: 28 µM
- inhibition [19]: 0%
SMILES: O=C(NCc1ccccc1)c1ccc(C2CC(=O)N(Cc3ccccc3[N+](=O)[O-])c3ccccc3S2)cc1 (stereo unspecified)
- fold change (FC) (Mus musculus [4]): 1.42
- inhibition (INH) (Mus musculus [5]): 43.18%
- Activity (Mus musculus [8]): 65%
- fold change (FC) (Mus musculus [12]): 1.93
- inhibition (INH) (Mus musculus [16]): 38.16%

- IC50 [1]: 22 µM
SMILES: CCCCNC(=O)c1ccc(C2CC(=O)N(Cc3ccccc3[N+](=O)[O-])c3ccccc3S2)cc1 (stereo unspecified)

- IC50 [1]: 19 µM
SMILES: O=C(NCc1cccc(F)c1)c1ccc(C2CC(=O)N(Cc3ccccc3[N+](=O)[O-])c3ccccc3S2)cc1 (stereo unspecified)

- IC50 [1]: 51 µM
SMILES: O=C1CC(c2ccc(-c3ccccc3)cc2)Sc2ccccc2N1Cc1ccccc1[N+](=O)[O-] (stereo unspecified)

- IC50 [1]: 21 µM
SMILES: O=C(NCCc1ccccc1)c1ccc(C2CC(=O)N(Cc3ccccc3[N+](=O)[O-])c3ccccc3S2)cc1 (stereo unspecified)

- IC50 [1]: 27 µM
SMILES: COc1ccc(CNC(=O)c2ccc(C3CC(=O)N(Cc4ccccc4[N+](=O)[O-])c4ccccc4S3)cc2)cc1 (stereo unspecified)

- IC50 [1]: 35 µM
SMILES: O=C(NCc1cccc(Cl)c1)c1ccc(C2CC(=O)N(Cc3ccccc3[N+](=O)[O-])c3ccccc3S2)cc1 (stereo unspecified)

- IC50 [1]: 75 µM
SMILES: O=C(NCc1ccccn1)c1ccc(C2CC(=O)N(Cc3ccccc3[N+](=O)[O-])c3ccccc3S2)cc1 (stereo unspecified)

- IC50 [1]: 33 µM
SMILES: O=C(NCc1ccc(Cl)cc1)c1ccc(C2CC(=O)N(Cc3ccccc3[N+](=O)[O-])c3ccccc3S2)cc1 (stereo unspecified)

- IC50 [1]: 20 µM
SMILES: O=C(NCc1ccccc1F)c1ccc(C2CC(=O)N(Cc3ccccc3[N+](=O)[O-])c3ccccc3S2)cc1 (stereo unspecified)

- IC50 [1]: 27 µM
SMILES: O=C(NCc1ccco1)c1ccc(C2CC(=O)N(Cc3ccccc3[N+](=O)[O-])c3ccccc3S2)cc1 (stereo unspecified)

- IC50 [1]: 18 µM
SMILES: Cc1ccc(CNC(=O)c2ccc(C3CC(=O)N(Cc4ccccc4[N+](=O)[O-])c4ccccc4S3)cc2)cc1 (stereo unspecified)
